OXTR potentiator: potentiates the human oxytocin receptor response | P30559 | activation, % at 3 µM | actives 0.061% (n = 320,000) | CHO-OTR cells, Fluo-8 calcium fluorescence, potentiator mode; 0% = oxytocin EC15, 100% = EC100;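 active = activation above that plate's cutoff, the mean activation of tested compounds plus 3 SD, cut at about 6.6% in these data, passing the limit was not always enough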;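 also: 100% uses oxytocin at 75 nM as the full agonist control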
Target sequence (P30559 whole entry, looked up): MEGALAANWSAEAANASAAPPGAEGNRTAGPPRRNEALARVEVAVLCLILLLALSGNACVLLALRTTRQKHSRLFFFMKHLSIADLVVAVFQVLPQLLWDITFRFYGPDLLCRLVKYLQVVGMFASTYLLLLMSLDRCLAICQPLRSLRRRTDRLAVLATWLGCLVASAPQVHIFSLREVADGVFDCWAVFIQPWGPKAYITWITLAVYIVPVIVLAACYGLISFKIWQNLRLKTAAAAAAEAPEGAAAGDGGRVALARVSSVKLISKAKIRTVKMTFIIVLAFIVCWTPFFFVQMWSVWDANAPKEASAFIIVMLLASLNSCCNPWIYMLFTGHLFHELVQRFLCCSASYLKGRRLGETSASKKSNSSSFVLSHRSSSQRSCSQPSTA
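Replication – single well per compound, singlicate · Assay system – CHO cell line stably expressing human OTR · Timing – 6 min pre-incubation, 100 s read · Measure – normalized max/min fluorescence ratio, % activation · Doses – 3.0 µM, one dose · Detection – Fluo-8 calcium dye fluorescence · Probe or stimulus – oxytocin near EC15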
OXTR ag: human OXTR agonism; AID 2435; actives 0.32% (n = 320,000); CHO-OTR cells, Fluo-8 calcium fluorescence; normalized: DMSO 0%, oxytocin 100%; activation, % at 3 µM; P30559;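 active = activation above the mean of all tested compounds plus 3 SD, cutoff set per screening run, cut at about 20% in these data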;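 also: peak over basal fluorescence ratio from a 100 s FLIPR kinetic read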
V1R ag counter: counter-screen for oxytocin receptor agonists: human V1a receptor agonists; P37288; CHO-V1R cells, Fluo-8 calcium fluorescence, agonist mode; 0% DMSO, 100% 3 nM vasopressin; activation, % at 3 µM; actives 0.25% (n = 320,000); AID 2797;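 active = activation above the mean activation of all tested compounds plus 3 SD, per screening run, cut at about 20% in these data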;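 also: signal is peak over basal fluorescence ratio across a 100 second FLIPR read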
TAAR1 antagonist: human TAAR1 antagonism; actives 1.5% (n = 360,000); Q96RJ0; inhibition, % at 3 µM; CHO RD-HGA16 TAAR1, Fluo-8 calcium fluorescence, antagonist;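 active = inhibition above a per-plate cutoff, the mean inhibition of test compounds on that plate plus 3 SD, cut at about 49% in these data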;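 also: 0% = DMSO plus EC80 beta-PEA response and 100% = DMSO alone without agonist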
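System: CHO RD-HGA16 cells bearing hTAAR1. Reagent: EC80 β-phenethylamine stimulus. Schedule: seeding 17-24 h prior, 75-min 37 °C, 30-min RT dye loading. Signal: Fluo-8 intracellular calcium dye fluorescence, real-time kinetic reads. Read-out: % inhibition from peak post-agonist over basal fluorescence ratio. Benchmarks: vehicle wells and EC80 agonist wells. Replicates: n of 1.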
TAAR1 agonist: human TAAR1 agonism; Q96RJ0; CHO RD-HGA16 TAAR1, Fluo-8 calcium fluorescence; vehicle wells 0%, saturating PEA agonist 100%; activation, % at 3 µM; actives 0.99% (n = 360,000);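 active = activation above the mean activation of all test compounds in the run plus 3 SD, cut at about 38% in these data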
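Benchmarks: low control DMSO, high control PEA (EC100); System: CHO RD-HGA16 cells carrying human TAAR1 plus Gα16; Detection: Fluo-8 fluorescence, 5 s baseline then 140 s kinetic read; Schedule: 17-24 h plating, Fluo-8 75 min 37 °C, 30 min RT; Read-out basis: % activation from peak over basal fluorescence ratio, DMSO-to-PEA scaled.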
OXTR agonist cf: confirmation of human oxytocin receptor agonists. AID 434963. activation, % at 3 µM. actives 20% (n = 390). shares compounds with OXTR ag. CHO-OTR cells, Fluo-8 calcium fluorescence, agonist;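 active = mean activation above about 20% derived from the earlier single-dose screen, limit read from the data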;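 also: peak over minimum fluorescence ratio per well during a 100 second FLIPR read; 0% = DMSO alone and 100% = oxytocin high control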
V1aR counter 3x: V1R agonism in triplicate, counter-screen for OXTR agonists; actives 10% (n = 390); activation, % at 3 µM; shares compounds with OXTR ag; CHO-V1R cells, Fluo-8 calcium fluorescence, agonist;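 active = mean activation over triplicate exceeds the hit threshold set in the earlier primary screen, cut at about 20% in these data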;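 also: peak over basal fluorescence ratio within a 100 second read; 0% = DMSO alone and 100% = 3 nM vasopressin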
The depositor's hits bear a star; · = not tested or not shown. Hits are enriched below; roughly 2.3% of the tested compounds scored in any of these assays.

SMILES | OXTR potentiator | OXTR ag | V1R ag counter | TAAR1 antagonist | TAAR1 agonist | OXTR agonist cf | V1aR counter 3x
O=C(COc1ccc(/C=N/NC(=O)c2ccncc2)cc1)Nc1cccc([N+](=O)[O-])c1 | -12 | 0 | 2 | 15 | 5 | · | ·
COc1ccc(N(CC(=O)N2CCc3ccccc3C2)S(=O)(=O)c2c(C)[nH]c(=O)[nH]c2=O)cc1 | -7 | 1 | 1 | -8 | 1 | · | ·
N#CC1=C(N)Oc2n[nH]c(-c3ccccc3)c2C12C(=O)Nc1ccccc12 (stereo not drawn) | -20 | 23* | 1 | -1 | 3 | 0 | 0
C=CCN1C(=O)/C(=C/c2ccc(O)c(OC)c2)S/C1=N/c1nccs1 | -10 | 20* | 18 | 60* | 32 | 27* | 38*
Cc1c(NC(=O)COC(=O)c2cc(-c3ccc(-c4ccccc4)cc3)nc3ccccc23)c(=O)n(-c2ccccc2)n1C | 3 | 0 | 0 | 19 | 1 | · | ·
COc1ccc(OC)c(NC(=O)c2cc(-c3ccc(F)cc3OC(C)C)n[nH]2)c1 | · | · | · | 41 | 3 | · | ·
COc1cc(CNCCO)cc(Cl)c1OCc1ccc(Cl)cc1Cl | -7 | 20* | 9 | 12 | 29 | 8 | 2
COC(=O)c1ccc(NC(=O)Nc2ccc([N+](=O)[O-])cc2)cc1 | -16 | 20* | 16 | 17 | 10 | 14 | 12
COC(=O)C(NC(=O)CCC(=O)N[C@@H](C(=O)OC)c1ccccc1)c1ccccc1 (stereo partly drawn) | -15 | 0 | 0 | 7 | 5 | · | ·
Cc1c2ccccc2nc2c(F)c(NC(C)C)c(F)c(F)c12 | -6 | 20* | 11 | 17 | 6 | 51* | 66*
CCOC(=O)Cn1c(=N)n(CCOc2ccc(OC)cc2)c2ccccc21 | -21 | 39* | 1 | · | · | 0 | 0
Cc1ccc(-c2cc(NC(=O)c3ccccc3)on2)cc1 | -18 | 20* | 10 | 13 | 21 | 7 | 5
Cc1ccc(S(=O)(=O)N2CCCC(C(=O)Nc3cccnc3)C2)cc1 (stereo not drawn) | -13 | 2 | 3 | 7 | 16 | · | ·
COc1ccc(Cl)cc1Cn1c(C)c(C(=O)NCc2cccc(C(F)(F)F)c2)sc1=O | · | · | · | 12 | 2 | · | ·
CCCN1C(=O)S/C(=C/c2ccc(N3CCOCC3)o2)C1=O | -4 | 20* | 7 | 22 | 19 | 31* | 55*
N#Cc1ccsc1NC(=O)c1ccc(Cl)c([N+](=O)[O-])c1 | -9 | 22* | 15 | -3 | 6 | 18 | 12
COc1ccc(-c2csc(N(CCCN(C)C)C(=O)c3ccccc3Cl)n2)cc1 | -7 | 23* | 15 | 2 | 6 | 6 | 3
COC(=O)C1=C(C)N(Cc2ccccc2)C(=NCCc2c[nH]c3ccccc23)N[C@H]1c1cccc(F)c1 | -9 | 22* | 11 | 43 | 29 | 7 | 4
CC1=CC(=O)C(C(C)=Nc2ccccc2[N+](=O)[O-])C(=O)O1 (stereo not drawn) | · | · | · | 18 | 0 | · | ·
Cc1ccc(C2c3c(-c4ccccc4)n[nH]c3C(=O)N2c2ccccc2)cc1 (stereo not drawn) | · | · | · | -38 | 4 | · | ·
Cc1c(O)c2c3c(cccc3c1O)C(=O)N(c1ccccc1)C2=O | -12 | 24* | 13 | 15 | 20 | 29* | 35*
Cc1nnsc1NC(=O)OCc1ccc(C(F)(F)F)cc1 | -17 | 6 | 6 | 5 | 2 | · | ·
Cc1sc2c3ccsc3ccc2[n+]1C | -1 | 0 | 1 | 2 | 26 | · | ·
Nc1nc(Cl)cc(N2CCC(c3cc(-c4ccc(Cl)cc4)n[nH]3)CC2)n1 | -13 | 22* | 14 | 45 | 29 | 9 | 11

Source: PubChem
